Source: PubChem
A selection: hits, their analogues and other compounds. The true share with any hit is near 1%.
PKA-R2B activ – activators of PKA-R2B holoenzyme, primary screen, biochemical, fluorescence polarization, Cy5-IP20, human | cAMP-dependent protein kinase catalytic subunit beta (Homo sapiens) + cAMP-dependent … | PKA-R2B holoenzyme dissociation; R2B truncated from residue 108, S112A mutant; 0% DMSO only, 100% 113 µM cGMP | activation, % at 11.4 µM | actives 0.079% (n = 340,000) | AID 504700, 2011;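 active means activation above a cutoff set at the mean over all compounds plus 3 SD, cut at about 18% in these data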;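 further: higher means more holoenzyme dissociation and a rise in polarization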
Target sequence (P31323 whole entry, looked up, other chains not shown, the tested form may be a part): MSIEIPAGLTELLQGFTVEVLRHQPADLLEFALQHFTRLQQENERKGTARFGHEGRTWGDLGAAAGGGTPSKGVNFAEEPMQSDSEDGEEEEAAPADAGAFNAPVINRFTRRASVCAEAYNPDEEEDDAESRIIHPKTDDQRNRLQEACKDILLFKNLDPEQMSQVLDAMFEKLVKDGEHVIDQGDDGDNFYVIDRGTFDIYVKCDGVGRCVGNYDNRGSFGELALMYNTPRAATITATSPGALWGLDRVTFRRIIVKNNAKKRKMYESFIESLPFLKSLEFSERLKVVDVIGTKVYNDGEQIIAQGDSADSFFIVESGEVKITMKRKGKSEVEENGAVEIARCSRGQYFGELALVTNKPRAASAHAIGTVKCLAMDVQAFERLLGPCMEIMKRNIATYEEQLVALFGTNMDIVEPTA
Tn6 DDE FP – inhibitors of Tn6 peptide binding to fibrin DD(E), primary screen, biochemical, fluorescence polarization, human fibrin, Tn6 probe; Fibrinogen beta chain (Homo sapiens), P02675; Fibrin DD(E) TRITC-Tn6 fluorescence polarization displacement; inhibition, % at 8.3 µM; actives 0.21% (n = 370,000);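 active means inhibition above a per-campaign cutoff: mean of compounds within control limits plus 3 SD, cut at about 15% in these data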;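 further: 0% = median of all compound wells on the plate and 100% = blocking peptide control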
PKA-R1A act – activators of PKA-R1A holoenzyme, primary screen, biochemical, fluorescence polarization, Cy5-IP20, bovine R1A, mouse PKAc. cAMP-dependent protein kinase type I-alpha regulatory subunit (Bos taurus) + …. PKA-R1A dissociation; scaled: DMSO 0%, 113 µM cGMP 100%. activation, % at 11.4 µM. actives 0.083% (n = 340,000). AID 504707, 2011;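 active means percent activation above the mean of all tested compounds plus 3 SD, cut at about 19% in these data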;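 further: higher means more PKAc released from R1A so a rise in polarization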
Neddyl block – inhibitors of cullin neddylation, primary screen, biochemical, TR-FRET, uHTS, NAE and Ubc12. inhibition, % at 25 µM. AID 651699, 2012. NEDD8-conjugating enzyme Ubc12 (Homo sapiens) + NEDD8-activating enzyme E1 regulatory …. actives 0.58% (n = 360,000); in the data active means inhibition above about 36%
DDE Tn7 FP inh – inhibitors of Tn7 peptide binding to fibrin DD(E), primary screen, biochemical, fluorescence polarization, human fibrin, Tn7 probe | Fibrinogen beta chain (Homo sapiens), P02675 | FP displacement of FITC-Tn7 peptide from fibrin DD(E); 0% = median of compound wells per plate | inhibition, % at 8.3 µM | actives 0.13% (n = 370,000);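 active means inhibition above the mean of compounds falling within the control limits plus 3 SD of them, cut at about 14% in these data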;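 further: 0% = plate median of compound wells and 100% = 10 µM Aha-Tn7 peptide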
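Assay system: human fibrin DD(E) protein / Input: 2 µM fibrin DD(E) / Benchmarks: high control of 10 µM Aha-Tn7 peptide / Measured by: fluorescence polarization of the labelled Tn7 tracer / Medium: Tris buffer with calcium and detergent, pH 7.8 / Timing: 10 min compound pre-incubation, 3 h probe incubation at room temperature / Repeats: one replicate per compound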
Neddyl inh conf – blockade of NEDD8 conjugation to cullin – biochemical, TR-FRET, single concentration, confirmation; shares compounds with Neddyl block; TR-FRET cullin neddylation biochemical assay; calls only at 25 µM; actives 13% (n = 1,800); AID 652217, 2013; in the data active means inhibition above about 40%;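 further: neddylation substrate is the cullin 1 ring ligase complex with SKP2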
Numbers without * were called inactive; i = inactive; · = no result given; + = active, no number.

SMILES | PKA-R2B activ | Tn6 DDE FP | PKA-R1A act | Neddyl block | DDE Tn7 FP inh | Neddyl inh conf
Cc1cc2occ(CC(=O)O)c2cc1C | -5.5 | -2.5 | -5.7 | -6.8 | 4.6 | ·
CS(=O)(=O)Nc1ccc(-c2cncc3nccn23)cc1 | · | 6.9 | · | 50.0* | -1.3 | ·
COc1cccc(OC)c1-c1nnc(-c2cn(C)c3ccccc23)o1 | 2.6 | -1.6 | -2.9 | 44.8* | -1.7 | i
COC(=O)C1=CN(C2CCCCC2)C=C(C(=O)OC)C1c1ccc2c(c1)OCO2 | -7.0 | -0.4 | -12.2 | -116.1 | 9.3 | ·
Oc1ccc(C[C@H]2CN([C@@H](Cc3ccc(O)cc3)CN3CCC[C@@H]3CN3C(=S)NC[C@@H]3Cc3ccccc3)C(=S)N2CCc2ccccc2)cc1 | · | 10.0 | · | 4.5 | 6.3 | ·
COc1ccc(-c2cn3cccnc3n2)cc1NC(=O)C1CCCC1 | -8.8 | -3.6 | -6.0 | 40.2* | -4.1 | i
O=C(C1CCCN(S(=O)(=O)c2ccccc2[N+](=O)[O-])C1)N1CCN(Cc2ccccc2)CC1 (stereo unspecified) | · | -6.5 | · | · | -1.9 | ·
COc1cc(-c2cc(NC(C)=O)c3ncc(-c4ccc(C(C)=O)cc4)n3c2)cc(OC)c1OC | · | -14.4 | · | 41.9* | 3.6 | i
C#CCN1CC(N(C)CCOC(=O)CCCc2ccccc2)CS1(=O)=O (stereo unspecified) | · | 2.4 | · | · | -4.1 | ·
COc1cc(OC)c(-c2c3cc(O)c(=O)cc-3oc3cc(O)c(O)cc23)cc1OC | 0.5 | + | -4.7 | -36.2 | -20.7 | ·
COc1ccc(-c2c(S(=O)(=O)c3ccccc3)cnn2-c2ccccc2)cc1 | -7.0 | -0.6 | -3.7 | -5.1 | -4.3 | ·
CCOC(=O)c1nn(-c2ccccc2C)c2nc(CC(C)C)c(C#N)c(=O)n12 | -9.5 | 0.1 | -6.3 | 40.3* | -6.3 | i
O=C(N/N=C/c1ccc(F)cc1)c1cc(-c2ccco2)nc2ccccc12 | 4.5 | -2.8 | 2.7 | 43.0* | -1.3 | ·
CCCc1cc(=O)n2[nH]c(-c3cc(OC)c(OC)c(OC)c3)nc2n1 | -1.9 | -0.1 | -1.4 | 39.0* | -7.5 | i
CC(=O)NNC(=O)c1cc2sccc2s1 | -12.2 | 12.5 | 6.6 | -4.8 | -2.4 | ·
N#CC(C#N)=C1C=C2C=C(N3CCOCC3)CCC2CC1 (stereo unspecified) | -2.4 | -2.9 | -8.5 | i | -56.1 | ·
CSc1nnc(-c2sc3cc(C(F)(F)F)cnc3c2-c2ccccn2)n1C | -10.7 | -14.3 | -4.1 | 42.4* | 3.2 | i
Cc1cc(N2CCOCC2)n2cc(-c3ccc(F)cc3)nc2n1 | 0.0 | 0.8 | -5.3 | 46.0* | -2.1 | i
COCCN1C=C(C(=O)OC)C(c2ccc3c(c2)OCO3)C(C(=O)OC)=C1 | -4.8 | 0.9 | -11.2 | 49.9* | -12.6 | +
O=C(Nc1ccc2nc(-c3ccco3)[nH]c2c1)c1cccs1 | -2.6 | -3.3 | -1.5 | 45.0* | 4.1 | i
CCCn1c(SCC(=O)N2N=C3/C(=C/c4ccc(OC)cc4)CCCC3C2c2ccc(OC)cc2)n[nH]c1=O (stereo unspecified) | -8.8 | -10.0 | -9.7 | 46.8* | -6.9 | i
CCOC(=O)c1cnc2c(C(=O)OC)cccc2c1NCc1ccco1 | 6.2 | -5.2 | 2.9 | 42.2* | 3.3 | i
CN(Cc1ccccc1)C(=O)OCc1cn(Cc2cccc(F)c2)nn1 | · | 8.4 | · | · | -1.0 | ·
COCCNC(=O)C(C)N1c2cccc3cccc(c23)S1(=O)=O (stereo unspecified) | 0.2 | 5.5 | 9.1 | 35.1 | -3.0 | ·
Oc1ccc(C[C@H]2CN([C@@H](Cc3ccccc3)CN3CCC[C@@H]3CN3C(=S)NC[C@@H]3Cc3ccccc3)C(=S)N2CC2CCCCC2)cc1 | · | -8.6 | · | -3.3 | -9.6 | ·
SMILES | PKA-R2B activ | Tn6 DDE FP | PKA-R1A act | Neddyl block | DDE Tn7 FP inh | Neddyl inh conf
CN1CC(c2ccccn2)C2(SC(=S)N(Cc3ccccc3)C2=O)C12C(=O)Nc1ccccc12 (stereo unspecified) | -1.9 | -2.2 | 9.6 | -8.7 | 7.8 | ·
COc1ccc(NC(=O)c2cc(-c3cccs3)on2)c(OC)c1 | 2.6 | -4.5 | 2.6 | · | -2.3 | ·
CN[C@H]1C[C@H]2c3[nH]c4c(-c5ccccc5)cccc4c3CCN2C[C@H]1[C@H](C)O | · | 4.5 | · | · | -4.7 | ·
O=C1CC(c2ccco2)CC2=C1C=Nc1ccccc1N2 (stereo unspecified) | -8.9 | 1.0 | -13.1 | 0.1 | 2.3 | ·
Cc1ccccc1NS(=O)(=O)c1ccc(OCC(=O)N2CCCC2)cc1 | -4.6 | -0.8 | -1.5 | -6.1 | 1.7 | ·
O=C(Cc1ccccc1Cl)NCCN1C(=O)C2C3C=CC(C3)C2C1=O (stereo unspecified) | · | -7.8 | · | · | 0.4 | ·
CC(=O)Nc1cc(-c2ccc(C(=O)N3CCOCC3)cc2)cn2c(-c3ccc(S(C)(=O)=O)cc3)cnc12 | · | 1.3 | · | 45.0* | 2.8 | i
Cn1nnnc1SCC(=O)Nc1nn(-c2ccccc2)nc1C(N)=O | 4.3 | 1.4 | -6.0 | · | -6.8 | ·
COc1cc(-c2cc(NC(C)=O)c3ncc(-c4ccc(F)cc4)n3c2)cc(OC)c1OC | · | 4.1 | · | 27.7 | -0.7 | ·
COC(=O)[C@]12CCCCC=C1N(Cc1ccc(OC)cc1)C(=O)[C@@H]2CC(=O)N1CCN(C(=O)c2ccco2)CC1 | · | 6.0 | · | · | -7.2 | ·
CCc1ccccc1NC(=O)NNC(=O)c1ccc2ccccc2c1O | -3.4 | 1.3 | -10.4 | 38.0* | -8.9 | i
COC(=O)[C@]12C[C@H](CC(=O)NCCCCc3ccccc3)C(=O)N(Cc3ccccc3)C1=C[C@H](C(C)C)O[C@@H]2C1CC1 | · | -9.0 | · | · | -10.7 | ·
CCCCCNc1nc(N2CCCC2)c2c(c1C#N)CCN(C)C2 | -8.8 | 5.4 | -1.0 | 44.0* | 2.8 | i
N#CC(C#N)=Cc1cn(-c2ncc(C(F)(F)F)cc2Cl)c2ccccc12 | 6.5 | 2.0 | 0.8 | 45.7* | 7.0 | i
COc1ccc(C(=O)NCCC2=CCCCC2)cc1[N+](=O)[O-] | -0.2 | -2.8 | 4.4 | -30.6 | 6.0 | ·
COC(=O)CSc1ccc2c(N)c(C(=O)OC)sc2c1 | -2.3 | 2.4 | -2.4 | 51.0* | 6.5 | +
Cc1ccc(C(=O)NCC(c2ccc(F)cc2)N2CCOCC2)cc1 (stereo unspecified) | -7.2 | 5.6 | -12.7 | 2.6 | 9.2 | ·
COc1cc(NC(=O)CCNC(=O)Cn2cnc3ccccc3c2=O)cc(OC)c1OC | -7.2 | 3.3 | -6.9 | 6.1 | -1.1 | ·
CC(=O)c1ccc(-c2cnc3c(NC=O)cc(-c4ccc(C(=O)NC5CC5)cc4)cn23)cc1 | · | -3.2 | · | 48.4* | 1.4 | i
